# M1 antag = blocks human M1 muscarinic receptor. CHO-K1 hM1, Fluo-8 calcium fluorescence, ACh EC80 antagonist. inhibition, % at 3 µM. actives 1.3% (n = 360,000). AID 588852;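 active means percent inhibition above its own plate's cutoff, namely the mean of that plate's compound wells plus 3 SD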;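 further: peak over basal fluorescence ratio during 140 s after agonist addition; 0% = ACh EC80 plus DMSO and 100% = DMSO alone without agonist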
# Target sequence (P11229 whole entry, looked up): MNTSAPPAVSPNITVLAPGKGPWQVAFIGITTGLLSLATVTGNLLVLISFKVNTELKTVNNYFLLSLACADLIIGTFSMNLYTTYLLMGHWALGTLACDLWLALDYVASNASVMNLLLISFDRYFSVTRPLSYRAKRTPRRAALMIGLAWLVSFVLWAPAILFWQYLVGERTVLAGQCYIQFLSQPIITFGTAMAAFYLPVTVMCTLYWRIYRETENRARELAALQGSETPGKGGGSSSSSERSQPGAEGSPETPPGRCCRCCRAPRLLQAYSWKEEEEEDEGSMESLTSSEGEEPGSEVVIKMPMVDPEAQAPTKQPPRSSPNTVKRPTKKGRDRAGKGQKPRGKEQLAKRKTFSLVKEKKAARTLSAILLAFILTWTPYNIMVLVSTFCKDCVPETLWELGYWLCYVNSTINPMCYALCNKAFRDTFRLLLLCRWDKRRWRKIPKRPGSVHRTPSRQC
# M5 PAM = potentiates acetylcholine response at human M5 receptor | CHO-K1 hM5, Fluo-8 calcium, ACh EC20 PAM; 0% = ACh EC20, 100% = ACh EC100 | activation, % at 3 µM | actives 0.3% (n = 360,000) | AID 624038;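 active means activation above the run cutoff, the mean activation of all test compounds plus 3 SD, cut at about 18% in these data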
#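 System: CHO-K1 hM5 cells. Reagent: acetylcholine, EC20 level. Compound dosing: single dose, 3 µM nominal final test concentration. Timing: Post-acetylcholine fluorescence recording 140 s. Detection: Fluo-8 calcium fluorescence. Read-out: % activation, ACh-normalized. Benchmarks: ACh EC20 and EC100 wells. Repeats: singlicate, one well per test compound.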
# M1 PAM = human CHRM1 positive allosteric modulation; AID 588819; actives 0.088% (n = 360,000); CHO-K1 hM1, Fluo-8 calcium fluorescence, ACh EC20; 0% = ACh EC20, 100% = maximal ACh; activation, % at 3 µM; in the data active means activation above about 19%, passing the limit was not always enough
# CHRM1 agonist = activates human CHRM1 receptor; CHO-K1 hM1, Fluo-8 calcium fluorescence, agonist mode; 0% DMSO, 100% acetylcholine EC100; activation, % at 3 µM; actives 0.33% (n = 360,000);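 active means activation above the run's mean compound activation plus 3 SD, cut at about 16% in these data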;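 further: peak over basal fluorescence ratio within a 140 s kinetic read after compound addition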
# CHRM5 agonist = CHRM5 agonism in calcium assay | activation, % at 3 µM | CHO-K1 hM5 cells, Fluo-8 calcium fluorescence; 0% DMSO wells, 100% maximal acetylcholine response | actives 0.19% (n = 360,000);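 active means activation above the run's mean over test compounds plus 3 SD, cut at about 23% in these data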;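 further: signal is peak over basal fluorescence ratio across the kinetic read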
# M5 antag = blocks acetylcholine activation of human M5 receptor | CHO-hM5 cells, Fluo-8 calcium fluorescence, ACh EC80 | actives 0.59% (n = 360,000) | inhibition, % at 3 µM | P08912;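 active means inhibition above a per-plate cutoff, the mean of that plate's test compounds plus 3 SD, cut at about 27% in these data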;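 further: 0% = acetylcholine EC80 with DMSO and 100% = DMSO without agonist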
# * marks the source's active call; other numbers are inactive results. Only some compounds are listed: those with a hit (about 2.1% of all), similar ones and a draw of the others.
SMILES,M1 antag,M5 PAM,M1 PAM,CHRM1 agonist,CHRM5 agonist,M5 antag
Cc1ccc(C)c(NC(=O)CN(C)C(C)C(=O)N2CC(C)CC(C)C2)c1 (configuration not stated),-10,19*,8,-4,-3,-21
c1ccc(COc2ccc(OCCCCN3CCCC3)cc2)cc1,35*,-17,-21,-4,-3,4
COCc1c(C(=O)OCC(=O)N(C)C2CCS(=O)(=O)C2)oc2ccccc12 (configuration not stated),36*,-2,-19,-9,-5,11
Cc1ccc(NC(=O)c2ccc(OC(F)(F)F)cc2)cc1S(=O)(=O)N(C)C,13,-10,-12,-7,1,9
c1ccc(-c2ccccc2OCCCCN2CCCCCC2)cc1,35*,-8,-26,-9,-9,3
Cc1ccc(C(=O)N/C(=C/c2ccccc2)C(=O)NCC2CCCO2)cc1 (configuration not stated),-11,21*,10,-6,-3,-10
CN1C(=O)/C(=C/c2ccccc2Cl)Sc2ccc(C(=O)N3CCCC3)cc21,-3,9,-2,-3,21,-3
COc1ccc(C(C(=O)NC2CCCC2)N(C(=O)c2snc(C(N)=O)c2N)c2cccc(O)c2)cc1 (configuration not stated),19,-13,-4,2,0,27*
COC(=O)N1c2ccccc2C=Cc2ccccc21,-6,8,2,-10,-2,-3
O=C(NCc1ccc(F)cc1)c1c2c(nc3ccccc13)CCN(Cc1ccccc1)C2,-1,1,1,-9,0,-3
S=c1[nH]nc(-c2cccs2)n1/N=C/c1c(Cl)cccc1Cl,11,-3,4,20*,16,4
COc1ccc(C(=O)Nc2ccccc2C(=O)NCc2ccco2)cc1OC,20*,-9,-12,1,2,14
Cc1ccc(Cl)c(OCCCN(C)Cc2ccccc2)c1,10,-6,-7,0,-12,3
C[C@@]12C(=O)Nc3ccc(Cl)cc3C(=O)N1[C@H]1c3cc(Cl)ccc3OC[C@@H]1[C@@H]2c1ccccc1,18,-13,-11,-5,-1,15
O=C(c1ccc2c(=O)n(CCc3ccccc3)c(=O)[nH]c2c1)N1CCN(c2ccccc2)CC1,-2,-4,-5,-2,-4,4
CC(C)CCN(C(=O)c1ccc(N2CCCC2=O)cc1)c1c(N)n(Cc2ccccc2)c(=O)[nH]c1=O,-1,0,1,2,2,2
CSc1cccc(NC(=S)N(CCCN2CCCC2)Cc2cccn2Cc2ccc(Cl)cc2)c1,7,-6,-7,-3,-16,10
CN1CC(=O)N(CC(=O)Nc2ccc(F)cc2)c2ccccc2C1=O,2,40*,2,-1,-8,-2
Cc1cc(C)c2c(=O)n(CC(=O)Nc3cccc(Cl)c3C)sc2n1,20,-9,0,17*,28*,21
NC(=O)C1CC(O)CN1c1nc(CN2CCOCC2)nc2scc(-c3ccccc3)c12 (configuration not stated),-6,2,7,-1,-2,1
C[C@H](NC(=O)c1nc[nH]c1C(=O)NCc1ccc(CNC(=O)OC(C)(C)C)cc1)c1ccccc1,30,-19,-18,-3,0,25
C=CCN(CC=C)S(=O)(=O)c1ccc2nc(NC(=O)C(C)C)sc2c1,-5,-7,-6,24*,1,2
CC(C)(C)CC(=O)Nc1cccc2c1CCCC2,-5,-2,5,-7,-10,5
CC(=O)N1CC(C)Sc2ccc(S(=O)(=O)NC3CCCCC3C)cc21 (configuration not stated),3,-7,-4,1,1,7
CC(C)C(NC(=O)c1ccccc1)C(=O)N1CCN(C/C=C/c2ccccc2)CC1 (configuration not stated),5,3,-6,-3,-5,10
CCC(=O)N1CCc2cc(S(=O)(=O)CCC(=O)N3CCN(c4ccc(Cl)cc4)CC3)ccc21,20,-12,-12,0,2,28*
CCOc1ccc(-n2c(-c3ccc(Cl)cc3)c[n+]3c2SCC3)cc1,50*,0,-19,-7,-17,4
COc1ccc(CN2CCN(C(=O)CCC(=O)Nc3nnc(CC(C)C)s3)CC2)cc1F,25,-5,-17,-2,-2,8
CN1CCN(C(=O)Nc2ccc3c(c2)N(C)C(=O)c2ccccc2S3)CC1,-12,-2,9,-7,1,3

# Screening data (PubChem)
